The record followed here is publication PMC3366067 (Blood Cancer Journal, 2012).

The subject of one data set is pSTAT5 in SET-2 tumors. The data set is described as follows: pSTAT5 levels in SET-2 tumors after chronic treatment. The class given is in vivo, mouse. The conditions noted are these: end of study. Summed up: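 SET-2 s.c. tumors came from female SCID-beige mice dosed orally d0–d18. They were excised on the last treatment day, 3 h post-dose, and lysed. pSTAT5 was measured by western blot and compared with vehicle-treated animals.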

Data set [1] is described as follows: Pharmacokinetic analysis of pracinostat and pacritinib in plasma. The class given is in vivo, mouse. The conditions noted are these: d14 vs d1.
Data set [2] concerns IL-6, IP-10, KC and MIP-1α. The data set is described as follows: Plasma cytokine/chemokine analysis in SET-2 tumor-bearing mice. The class given is in vivo, mouse. Summed up:
(§1)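 Plasma came from female SCID-beige mice bearing s.c. SET-2 tumors (5 × 10^6 cells) that had been dosed orally with the test compounds in the efficacy study. It was collected on d18, 3 h post-dose. A Luminex 32-plex mouse cytokine/chemokine panel measured the analytes. Comparators were uninoculated naive mice and vehicle-treated tumor-bearing mice.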

A further data set relates to SET-2 xenografts. The data set is described as follows: Subcutaneous SET-2 model of megakaryoblastic leukemia. The class given is in vivo, mouse. The settings on record: d18. The gist of the method:
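Female SCID-beige mice (9 weeks; n=12 per group) were implanted s.c. with 5 × 10^6 SET-2 cells in Matrigel. From d33 post-implantation, they were dosed orally for 19 days (d0–d18), with separate doses at least 8 h apart. Tumor volume was measured by caliper as (w²×l)/2, and tumors were weighed at the end. Synergy was assessed by Clarke's CI, with <0 counted as synergy. Statistics used ANOVA/Dunnett.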

A short description of data set [3]: Toxicokinetic studies in mice, single agent. The class given is in vivo. The settings on record: data not shown.
Another data set has as its system MCP-1. Kind of data set: Plasma cytokine/chemokine analysis in SET-2 tumor-bearing mice. The class given is in vivo, mouse. The settings on record: d18. Summed up:
as §1

Data set [4] relates to pFLT3, FLT3 in MOLM-13 tumors. The data set is described as follows: Western blot analysis of MOLM-13 tumors. The class given is in vivo, mouse. The conditions noted are these: chronic treatment with pacritinib alone, d7.
The next data set deals with MOLM-13 s.c. xenografts. Kind of data set: Subcutaneous MOLM-13 xenograft model. The class given is in vivo, mouse. The settings on record: for reduction in tumor weight: d7. Summed up: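 Female SCID mice (n=12 per group) were given 5 × 10^6 MOLM-13 cells s.c. with Matrigel. Treatment started on d11 and ran 8 days, all oral: 50 mg/kg pacritinib daily in the evenings and 75 mg/kg pracinostat every other day. On the last day, tumors were excised and weighed. Metastases to lungs, breast fat-pad and lymph nodes were counted. Statistics used ANOVA/Dunnett.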

For data set [5], the system named is panel of 11 AML cell lines. Kind of data set: Cell proliferation assay. The class given is cell-based. The settings on record: Homo sapiens, 48 h, read-out: IC50 on cell proliferation. Summed up:
(§2)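 Cells were seeded at a predetermined optimal density in log phase and rested 2 h before treatment. They were then exposed for 48 h to test compound in 9 serial-dilution steps from 10 μM to 1.5 nM, with 0.1% solvent. Viability was read by CellTiter-Glo luminescence. At least three independent experiments were run in triplicate, and IC50 came from curve fitting.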

Data set [6] relates to pJAK2, JAK2, pSTAT5 and STAT5 in JAK2^V617F mutant cells (HEL92.1.7 and SET-2). Kind of data set: Western blot of JAK-STAT signaling. The class given is cell-based, human. The conditions noted are these: 125–500 nM for 24 h. The gist of the method: (§3)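 Cells were treated with test compound at 125–500 nM for 24 h, then lysed. Western blots of 25 μg total lysate were probed for pJAK2 (Y1007/1008), JAK2, pSTAT5 (Y694) and STAT5. JAK2V617F lines were compared with JAK2 wt lines.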

The test system of data set [7] is pJAK2, JAK2, pSTAT5 and STAT5 in JAK2 wt KARPAS 1106-P cells. The data set is described as follows: Western blot of JAK-STAT signaling. The class given is cell-based. The conditions noted are these: data not shown. Summed up:
as §3

Another data set concerns HL-60. Kind of data set: Cell proliferation assay and in vitro synergy. The class given is cell-based. The settings on record: Homo sapiens, HL-60, 48 h, read-out: IC50 on cell proliferation. Summed up:
as §2

Data set [8] concerns pFLT3 (Y591) in MOLM-13 cells (FLT3-ITD). The data set is described as follows: Western blot of FLT3 signaling. The class given is cell-based, human. The conditions noted are these: 500 nM, 24 h. The gist of the method: (§4)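 Cells were treated with test compound at graded concentrations for 24 h, then lysed. Western blots loaded 50 μg total lysate for pFLT3 (Y591) and FLT3, and 25 μg for the other proteins. Other antibodies were pSTAT5 (Y694) and STAT5. FLT3-ITD lines were compared with wt-FLT3 RS4;11 cells.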
In general terms: Immunoblotting shows a protein as a band on a membrane.

The test system of data set [9] is HL-60 cells engrafted orthotopically. Kind of data set: Orthotopic AML model. The class given is in vivo, mouse. Summed up: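 Female SCID mice (n=6 per group) received 1 × 10^7 HL-60 cells i.v. in 100 μl serum-free medium. From d30, once disease was established, they were dosed with 125 mg/kg test compound thrice weekly by oral gavage at 10 ml/kg. Paralysis symptoms were scored. Blood counts were taken from tail blood with a hematology analyzer and compared with age-matched uninoculated SCID mice. Statistics used ANOVA/Bonferroni.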

The test system of data set [10] is pFLT3 (Y591) in MV4-11 cells (FLT3-ITD). The data set is described as follows: Western blot of FLT3 signaling. The class given is cell-based, human. The conditions noted are these: 500 nM, 24 h. Summed up:
as §4

The test system of data set [11] is pFLT3, FLT3 and pSTAT5 in RS4;11 cells (wt FLT3). Kind of data set: Western blot of FLT3 signaling. The class given is cell-based, human. The conditions noted are these: RS4;11, 24 h, compared with FLT3-ITD cell lines. The gist of the method:
as §4

Data set [12] deals with pJAK2, JAK2, pSTAT5 and STAT5 in JAK2 wt 32D cells. The data set is described as follows: Western blot of JAK-STAT signaling. The class given is cell-based, murine. The conditions noted are these: 125–500 nM for 24 h. Summed up: as §3
For another data set, the system named is HEL92.1.7 xenografts. The data set is described as follows: Subcutaneous HEL92.1.7 xenograft model. The conditions noted are these: HEL92.1.7 model, 75 or 125 mg/kg every other day for 17 days. The class given is in vivo, mouse. The gist of the method: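 Female BALB/c nude mice (8–10 weeks; n=5 per group) were implanted s.c. in the right flank with 5 × 10^6 HEL92.1.7 cells in serum-free medium mixed 1:1 with Matrigel. From d18, they were dosed by oral gavage (10 ml/kg) at 75 or 125 mg/kg every other day for 17 days. Tumor volume was measured by caliper as (w²×l)/2.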

Another data set concerns MV4-11 xenografts. The data set is described as follows: Subcutaneous MV4-11 xenograft model. The class given is in vivo, mouse. The gist of the method: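 Female BALB/c nude mice (8–10 weeks; n=10 per group) were implanted s.c. in the right flank with 1 × 10^7 MV4-11 cells in serum-free medium mixed 1:1 with Matrigel. From d9, they received 25 or 50 mg/kg per day by oral gavage (10 ml/kg) for 21 days. Tumor volume was measured by caliper as (w²×l)/2. Statistics used ANOVA/Bonferroni.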

Where [13] appears, read: pacritinib 150 mg/kg twice daily.

Each structure is given as a SMILES string.

Regarding `C1=C/COCc2cc(ccc2OCCN2CCCC2)Nc2nccc(n2)-c2cccc(c2)COC/1` [pacritinib], the “decrease of pSTAT5 levels in tumors” value with pSTAT5 in SET-2 tumors (pacritinib 150 mg/kg twice daily, 3 h post dose) is “about 50%”. In addition, in data set [1] (pacritinib), the “increase in AUC after chronic dosing in combination” value is given as “approximately four-fold” and the “increase in Cmax after chronic dosing in combination” value is “approximately two-fold”. In data set [2] (single-agent pacritinib), the “plasma IL-6, IP-10, KC and MIP-1α” value is on record as “normalization”. Further, in the data set on SET-2 xenografts (setting [13]), the “TGI (tumor volume)” value was 61% and the “TGI on the basis of tumor weight” value was determined as 47%. Besides, in [3], the “increase in exposure following repeated dosing” value is given as “two-fold”. Also, the “reduction of plasma MCP-1 levels” value with MCP-1 (pacritinib single agent) came to 10%. Moreover, the “total levels of FLT3 in tumors” value in data set [4] is given as “increased expression total levels of FLT3 significantly”. The “reduction in tumor weight” value with MOLM-13 s.c. xenografts (pacritinib 50 mg/kg daily) came out at 14.7%. The “reduction of metastatic incidences” value in the data set on MOLM-13 s.c. xenografts (single-agent pacritinib) was 60%.
For the compound `CCCCc1nc2cc(/C=C/C(=O)NO)ccc2n1CCN(CC)CC` [pracinostat], the IC50 is 70 to 560 nM in data set [5] and 70 nM with HL-60. The “pJAK2 (Y1007/08) and pSTAT5 (Y694) levels, total JAK2 and STAT5 protein” value in data set [6] is “decreased”. The “pSTAT5 levels in tumors compared with vehicle treated animals” value in the data set with pSTAT5 in SET-2 tumors (pracinostat 75 mg/kg every other day) was “increased pSTAT5 levels”. For the same compound, the “pJAK2, JAK2, pSTAT5 and STAT5 protein levels” value in data set [7] and in data set [12] was “remained unaffected” each time. Also, the “pharmacokinetic parameters after 14 days of co-administration with pacritinib” value in data set [1] (pracinostat) was “similar”. Further, the “pFLT3 (Y591) level” value in [8] and in data set [10] was “near-total ablation” in each case. The numbers of platelets entry in data set [9] (125 mg/kg thrice weekly) was “without significantly reducing”. In addition, the “delay of the disease onset” value in data set [9] (125 mg/kg thrice weekly from d30) stood at 17 days. For the same compound, the “blood counts (white blood counts, lymphocyte counts)” value in data set [9] (125 mg/kg thrice weekly, d15 of the study) is recorded as “normalizing blood counts to the levels of disease-free mice”. In addition, the “reduction of death caused by progressive AML” value in data set [9] (125 mg/kg thrice weekly, study d24) came to 50%. Further, the “levels of pFLT3 and FLT3, and pSTAT5” value in data set [11] is recorded as “reduced, but to a lesser extent”. The “plasma IL-6, IP-10, KC and MIP-1α” value in [2] (single-agent pracinostat) is on record as “normalization”. Also, the “maximum body weight loss” value in the data set on HEL92.1.7 xenografts came out at 4.7%; in the data set with MV4-11 xenografts (MV4-11 model, 25 or 50 mg/kg per day for 21 days) it was 7%. The “TGI on the basis of tumor weight” value in the data set on SET-2 xenografts (pracinostat 75 mg/kg q.o.d) is listed as 42.5%. Further, in the data set on MV4-11 xenografts (50 mg/kg per day for 21 days), the “Complete tumor regression at the end of the treatment” value is 6 out of 10. Besides, in the data set with MCP-1 (pracinostat single agent), the “reduction of plasma MCP-1 levels” value worked out at 40%. Moreover, the “reduction in tumor weight” value with MOLM-13 s.c. xenografts (pracinostat 75 mg/kg q.o.d) turned out to be 19.2%. Besides, the “reduction of metastatic incidences” value in the data set with MOLM-13 s.c. xenografts (single-agent pracinostat) was 50%.
